Assay results published in ChEMBL document CHEMBL5096186, “Design, Synthesis, and Biological Evaluation of Novel Pyrimido[4,5-b]indole Derivatives Against Gram-Negative Multidrug-Resistant Pathogens” (J Med Chem, 2021).
Converted amounts (≈) assume the structure as drawn.

Assays:
Klebsiella pneumoniae [1] = test: Antibacterial activity agains wild type Klebsiella pneumoniae ATCC BAA-2470 assessed as reduction in bacterial growth incubated for 18 to 20 hrs by CLSI based microdilution method; format: functional; conditions: time 18-20 hrs
In short: (§1)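 Broth microdilution per CLSI. Compounds dissolved in DMSO (levofloxacin and meropenem in water) as 64 μg/mL stock, then serial twofold dilutions in broth giving 64 to 0.008 μg/mL. […] Clinical isolates tested as several strains per group; racemic GP-1 served as positive control; values given as MIC ranges.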

[2] = biological target: Voltage-gated inwardly rectifying potassium channel KCNH2 (Homo sapiens, UniProt Q12809); test: Inhibition of hERG potassium channel assessed as […] at -80 mV holding potential incubated for 120 seconds by whole cell-automated voltage clamp analysis assay; format: toxicity
Sequence of Voltage-gated inwardly rectifying potassium channel KCNH2 (Q12809 whole entry): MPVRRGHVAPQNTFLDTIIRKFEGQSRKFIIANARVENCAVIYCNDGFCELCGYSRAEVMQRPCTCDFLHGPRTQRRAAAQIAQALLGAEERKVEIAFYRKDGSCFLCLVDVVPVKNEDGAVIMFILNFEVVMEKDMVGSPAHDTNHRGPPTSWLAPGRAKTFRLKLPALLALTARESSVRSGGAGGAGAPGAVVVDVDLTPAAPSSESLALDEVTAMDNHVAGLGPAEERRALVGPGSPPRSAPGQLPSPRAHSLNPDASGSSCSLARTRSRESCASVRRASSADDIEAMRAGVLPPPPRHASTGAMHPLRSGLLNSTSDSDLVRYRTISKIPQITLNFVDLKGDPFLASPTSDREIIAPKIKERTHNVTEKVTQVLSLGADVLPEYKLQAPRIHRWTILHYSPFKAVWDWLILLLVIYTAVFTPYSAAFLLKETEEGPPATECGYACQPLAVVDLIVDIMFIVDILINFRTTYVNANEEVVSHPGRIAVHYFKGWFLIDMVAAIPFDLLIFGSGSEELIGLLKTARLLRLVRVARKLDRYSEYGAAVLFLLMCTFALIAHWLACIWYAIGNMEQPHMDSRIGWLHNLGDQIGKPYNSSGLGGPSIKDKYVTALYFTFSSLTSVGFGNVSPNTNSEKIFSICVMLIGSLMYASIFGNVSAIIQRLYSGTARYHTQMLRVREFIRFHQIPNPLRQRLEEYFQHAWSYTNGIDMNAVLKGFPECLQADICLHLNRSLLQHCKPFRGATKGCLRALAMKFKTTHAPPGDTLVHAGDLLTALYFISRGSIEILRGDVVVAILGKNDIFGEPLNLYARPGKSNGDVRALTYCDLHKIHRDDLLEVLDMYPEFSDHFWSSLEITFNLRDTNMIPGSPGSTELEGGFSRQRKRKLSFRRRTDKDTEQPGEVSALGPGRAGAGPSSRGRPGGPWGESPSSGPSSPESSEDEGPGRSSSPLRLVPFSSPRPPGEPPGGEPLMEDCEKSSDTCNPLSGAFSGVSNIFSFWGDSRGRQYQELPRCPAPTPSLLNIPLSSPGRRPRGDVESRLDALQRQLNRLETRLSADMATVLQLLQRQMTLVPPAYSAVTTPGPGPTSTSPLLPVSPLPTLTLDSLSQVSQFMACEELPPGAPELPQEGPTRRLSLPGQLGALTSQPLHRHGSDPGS
In short: (§2)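 Automated whole-cell patch clamp, holding potential −80 mV. Voltage protocol applied every 20 s. Baseline set with external solution containing 0.1% DMSO and stabilised 3 min. Compound applied until steady state, at least 3 min, then washout. Maximum tested concentration 40 μM, or 3 μM for cisapride as positive control.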

Staphylococcus aureus = test: Antibacterial activity against methicillin-sensitive Staphylococcus aureus strains 15 1 to 4 assessed as reduction in bacterial growth incubated for 18 to 20 hrs by CLSI based microdilution method; format: functional; conditions: time 18-20 hrs; in short: as §1
Acinetobacter baumannii [3] = test: Antibacterial activity agains OXA23-producing multidrug resistant Acinetobacter baumannii assessed as reduction in bacterial growth incubated for 18 to 20 hrs by CLSI based microdilution method; format: functional; conditions: time 18-20 hrs; in short: as §1
[4] = biological target: hERG (KCNH2) potassium channel (Homo sapiens, UniProt Q12809); test: Inhibition of hERG potassium channel assessed as maximum inhibition rate at 40 uM at -80 mV holding potential incubated for 120 seconds by whole cell-automated voltage clamp analysis assay relative to control; format: toxicity; conditions: time 120 sec; in short: as §2
Sequence of hERG (KCNH2) potassium channel (Q12809 whole entry): as above

Pseudomonas aeruginosa [5] = test: Antibacterial activity against IMP4-producing multidrug resistant Pseudomonas aeruginosa assessed as reduction in bacterial growth incubated for 18 to 20 hrs by CLSI based microdilution method; format: functional; conditions: time 18-20 hrs; in short: as §1
Escherichia coli [6] = test: Antibacterial activity against Escherichia coli ATCC 35218 strains 15 1 to 3 assessed as reduction in bacterial growth incubated for 18 to 20 hrs by CLSI based microdilution method; format: functional; conditions: time 18-20 hrs
In short: (§3)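 CLSI broth microdilution. Compounds in DMSO (levofloxacin and meropenem in water), serial twofold dilutions in broth, 64 to 0.008 μg/mL. […] Results reported as MIC ranges across strains.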

Klebsiella pneumoniae [7] = test: Antibacterial activity agains wild type Klebsiella pneumoniae ATCC BAA-1705 assessed as reduction in bacterial growth incubated for 18 to 20 hrs by CLSI based microdilution method; format: functional; conditions: time 18-20 hrs; in short: as §3
Klebsiella pneumoniae [8] = test: Antibacterial activity against KPC2-producing multidrug resistant Klebsiella pneumoniae assessed as reduction in bacterial growth incubated for 18 to 20 hrs by CLSI based microdilution method; format: functional; conditions: time 18-20 hrs; in short: as §1
Escherichia coli [9] = test: Antibacterial activity against ESBL-producing Escherichia coli ATCC 35218 strains 15 1 to 3 assessed as reduction in bacterial growth incubated for 18 to 20 hrs by CLSI based microdilution method; format: functional; conditions: time 18-20 hrs; in short: as §3
Pseudomonas aeruginosa [10] = test: Antibacterial activity against wild type Pseudomonas aeruginosa ATCC 27853 assessed as reduction in bacterial growth incubated for 18 to 20 hrs by CLSI based microdilution method; format: functional; conditions: time 18-20 hrs; in short: as §3
Escherichia coli [11] = test: Antibacterial activity against multidrug resistant wild type Escherichia coli ATCC BAA-2340 assessed as reduction in bacterial growth incubated for 18 to 20 hrs by CLSI based microdilution method; format: functional; conditions: time 18-20 hrs; in short: as §1
Escherichia coli [12] = test: Antibacterial activity against ESBL-producing multidrug resistant Escherichia coli assessed as reduction in bacterial growth incubated for 18 to 20 hrs by CLSI based microdilution method; format: functional; conditions: time 18-20 hrs; in short: as §1
Acinetobacter baumannii [13] = test: Antibacterial activity against wild type Acinetobacter baumannii NCTC 13304 assessed as reduction in bacterial growth incubated for 18 to 20 hrs by CLSI based microdilution method; format: functional; conditions: time 18-20 hrs; in short: as §1
Pseudomonas aeruginosa [14] = test: Antibacterial activity against multidrug resistant Pseudomonas aeruginosa strains 15 1 to 3 assessed as reduction in bacterial growth incubated for 18 to 20 hrs by CLSI based microdilution method; format: functional; conditions: time 18-20 hrs; in short: as §1
[15] = Cytotoxicity against human L02 cells assessed as cell viability measured for 48 hrs by CCK-8 assay; format: toxicity, cell-based
In short: (§4)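 Cells seeded at 1 × 10⁴ per well and grown for 48 h. Then exposed to test articles at 1–200 μM for another 48 h (n = 6). Viability by CCK-8 added for 2 h, absorbance read at 450 nm. CC50 calculated and reported as the mean.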

[16] = test system: Staphylococcus epidermidis; test: Antibacterial activity against methicillin-sensitive Staphylococcus epidermidis strains 15 1 to 4 assessed as reduction in bacterial growth incubated for 18 to 20 hrs by CLSI based microdilution method; format: functional; conditions: time 18-20 hrs; in short: as §1
[17] = Cytotoxicity against human HEK293 cells assessed as cell viability measured for 48 hrs by CCK-8 assay; format: toxicity, cell-based; in short: as §4
Escherichia coli [18] = test: Antibacterial activity against multidrug resistant wild type Escherichia coli NCTC 13353 assessed as reduction in bacterial growth incubated for 18 to 20 hrs by CLSI based microdilution method; format: functional; conditions: time 18-20 hrs; in short: as §1
[19] = Metabolic stability in rat liver microsome assessed as metabolic bioavailability at 0.1 uM in presence of NADPH incubated upto 60 mins by LC-MS/MS analysis; format: ADME; conditions: liver microsomes
In short: (§5)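 Compound at 0.1 μM final, in 0.01% DMSO with 0.005% BSA. Incubated with rat or human liver microsomes at 0.33 mg/mL in 0.1 M Tris-HCl, pH 7.4, with 5 mM MgCl₂ and 1 mM NADPH, at 37 °C. Samples at 0, 7, 17, 30 and 60 min quenched with cold methanol and analysed by LC-MS/MS. Half-life, Cl_int and MF% derived as previously described.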

[20] = Metabolic stability in human liver microsome assessed as elimination half life at 0.1 uM in presence of NADPH incubated upto 60 mins by LC-MS/MS analysis; format: ADME; conditions: liver microsomes, read-out: beta t1/2; in short: as §5
[21] = Metabolic stability in rat liver microsome assessed as intrinsic clearance at 0.1 uM in presence of NADPH incubated upto 60 mins by LC-MS/MS analysis; format: ADME; conditions: microsomes, 1 h; in short: as §5
[22] = Metabolic stability in rat liver microsome assessed as elimination half life at 0.1 uM in presence of NADPH incubated upto 60 mins by LC-MS/MS analysis; format: ADME; conditions: liver microsomes, read-out: beta t1/2; in short: as §5
[23] = Metabolic stability in human liver microsome assessed as intrinsic clearance at 0.1 uM in presence of NADPH incubated upto 60 mins by LC-MS/MS analysis; format: ADME; conditions: microsomes, 1 h; in short: as §5
[24] = Volume of distribution at the steady state in Sprague-Dawley rat at 4 mg/kg, iv measured upto 24 hrs by LC-MS/MS analysis; format: ADME, organism-based; conditions: in vivo, read-out: Vdss
In short: (§6)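 Male Sprague-Dawley rats, n = 3 per group, single intravenous dose. For 4 mg/kg: 180–280 g rats, vehicle 5% DMSO + 5% EtOH + 40% PEG300 + 50% saline, blood from the retrobulbar vein at 0.05–24 h. For 5 and 20 mg/kg: 180–300 g rats, vehicle 5% DMSO + 5% solutol + 90% saline, sampled at 0.083–24 h. Plasma quantified by LC/MS/MS. Parameters from mean plasma concentration by noncompartmental analysis; values are mean ± standard deviation.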

[25] = MRT in Sprague-Dawley rat at 4 mg/kg, iv measured upto 24 hrs by LC-MS/MS analysis; format: ADME, organism-based; conditions: in vivo; in short: as §6
[26] = Elimination half life in Sprague-Dawley rat at 4 mg/kg, iv measured upto 24 hrs by LC-MS/MS analysis; format: ADME, organism-based; conditions: in vivo, read-out: beta t1/2 (converted); in short: as §6
[27] = AUC (0 to infinity) in Sprague-Dawley rat at 4 mg/kg, iv measured upto 24 hrs by LC-MS/MS analysis; format: ADME, organism-based; set-up: time < 24 hrs, dose 4 mg/kg, route iv; conditions: in vivo; in short: as §6
[28] = Metabolic stability in human liver microsome assessed as metabolic bioavailability at 0.1 uM in presence of NADPH incubated upto 60 mins by LC-MS/MS analysis; format: ADME; conditions: liver microsomes; in short: as §5
[29] = Clearance in Sprague-Dawley rat at 4 mg/kg, iv measured upto 24 hrs by LC-MS/MS analysis; format: ADME, organism-based; conditions: in vivo; in short: as §6

| SMILES | MIC (Klebsiella pneumoniae [1]) [µg/mL] | IC50 [2] [µM] | MIC (Staphylococcus aureus) [µg/mL] | MIC (Acinetobacter baumannii [3]) [µg/mL] | inhibition at 2 min, 40 µM [4] [%] | MIC (Pseudomonas aeruginosa [5]) [µg/mL] | MIC (Escherichia coli [6]) [µg/mL] | MIC (Klebsiella pneumoniae [7]) [µg/mL] | MIC (Klebsiella pneumoniae [8]) [µg/mL] | MIC (Escherichia coli [9]) [µg/mL] | MIC (Pseudomonas aeruginosa [10]) [µg/mL] | MIC (Escherichia coli [11]) [µg/mL] | MIC (Escherichia coli [12]) [µg/mL] | MIC (Acinetobacter baumannii [13]) [µg/mL] | MIC (Pseudomonas aeruginosa [14]) [µg/mL] | MIC [16] [µg/mL] | MIC (Escherichia coli [18]) [µg/mL] | other results |
| --- | --- | --- | --- | --- | --- | --- | --- | --- | --- | --- | --- | --- | --- | --- | --- | --- | --- | --- |
| C=CCC(CN)=C1CN(c2nc(Oc3cnc(C)nc3)nc3[nH]c4c(NC)cc(F)cc4c23)C1 | 2 (≈ 4.34 µM) | > 40 | < 0.008 | 0.25 (≈ 0.543 µM) | 49.1 | 8 (≈ 17.4 µM) | 0.06 (≈ 0.13 µM) | 4 (≈ 8.69 µM) | 2 (≈ 4.34 µM) | 0.125 (≈ 0.271 µM) | 4 (≈ 8.69 µM) | 0.5 (≈ 1.09 µM) | 0.5 (≈ 1.09 µM) | 0.25 (≈ 0.543 µM) | 1 (≈ 2.17 µM) | < 0.008 | 0.25 (≈ 0.543 µM) | CC50 at 48 h [15]: 6.99 µM; CC50 at 48 h [17]: 29 µM |
| CCCC(CN)=C1CN(c2nc(Oc3cnc(C)nc3)nc3[nH]c4c(NC)cc(F)cc4c23)C1 | 4 (≈ 8.65 µM) | 51.5 | < 0.008 | 0.5 (≈ 1.08 µM) | 50.6 | 4 (≈ 8.65 µM) | 0.06 (≈ 0.13 µM) | 8 (≈ 17.3 µM) | 4 (≈ 8.65 µM) | 0.125 (≈ 0.27 µM) | 4 (≈ 8.65 µM) | 1 (≈ 2.16 µM) | 1 (≈ 2.16 µM) | 1 (≈ 2.16 µM) | 2 (≈ 4.32 µM) | < 0.008 | 0.5 (≈ 1.08 µM) | Fh at 1 h, 0.1 µM [19]: 34.5%; half-life at 0.1 µM [20]: 0.792 h; CLH [21]: 84.4 mL/min/g; half-life at 0.1 µM [22]: 0.415 h; CLH [23]: 44.3 mL/min/g; Vd [24]: 22.5 L/kg; MRT [25]: 4.4 h; half-life [26]: 4.7 h; AUC(0-inf) [27]: 778 ng·h/mL; Fh at 1 h, 0.1 µM [28]: 30.7%; clearance [29]: 86.8 mL/min/kg |
